For one assay, the system named is HCT-116. As to the kind of experiment: Growth inhibition of human HCT116 cells overexpressing CHKA2 after 72 hrs by sulforhodamine assay. The format is functional. The following applies: HCT-116, 72 h. The method, boiled down: (§1)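 A549 (DMEM) or HCT-116 (RPMI-1640) cells in 10% FCS, 37°C, 5% CO2. Cells treated 24 h after seeding with 9 inhibitor concentrations, six replicates, for 72 h. Fixed with 10% TCA, stained with 0.4% SRB, read at 540 nm. GI50 from variable-slope sigmoidal fit of percent-of-control curves.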

Assay [1] can be described thus: Inhibition of recombinant delta49N CHKA2 (unknown origin) assessed as ADP formation using choline as substrate by enzyme coupled assay. On the set-up: species or system Homo sapiens. The gist of the method:
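Δ49N CHKA2 (20 ng) with 72 µM choline and 450 µM ATP (both at KM) in 100 mM Tris pH 7.5, 100 mM KCl, 10 mM MgCl2. Coupled system: 500 µM PEP, pyruvate kinase, LDH, 250 µM NADH. Inhibitor at varying concentrations. ADP formation followed as NADH loss at 340 nm. IC50 from variable-slope sigmoidal least-squares fit.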

The next assay relates to A549. As to the kind of experiment: Growth inhibition of human A549 cells overexpressing CHKA2 after 72 hrs by sulforhodamine assay. The format is functional. The conditions noted are these: A549, 72 h. The gist of the method:
as §1

The target in assay [2] is T1, Choline kinase alpha (Homo sapiens, UniProt P35790). Nature of the assay: Inhibition of CHKA in human HCT116 cells assessed as [3H]phosphocholine formation using [3H]choline chloride as substrate incubated for 1 hr prior to substrate addition measured after 1 hr by scintillation counting analysis. The following applies: for inhibition: HCT-116. It is filed as cell-based, HCT-116. The gist of the method:
(§2)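 HCT-116 cells pretreated 1 h with 0.16, 0.8, 4, 20 or 100 µM inhibitor. Then pulsed 1 h with [3H]choline chloride (0.5 µCi/mL). Cells washed in cold PBS and extracted with methanol/chloroform. Choline removed with tetraphenylborate in heptan-4-one. Aqueous phosphocholine counted by liquid scintillation and compared with untreated controls.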

For assay [3], the target named is T1, Choline kinase alpha. As to the kind of experiment: Inhibition of CHKA in human HCT116 cells assessed as [3H]phosphocholine formation using [3H]choline chloride as substrate at 6.5 +/-4 uM incubated for 1 hr prior to substrate addition measured after 1 hr by scintillation counting analysis. It is filed as cell-based. The following applies: HCT-116. The method, boiled down: as §2
Target sequence in this assay (P35790 whole entry, looked up): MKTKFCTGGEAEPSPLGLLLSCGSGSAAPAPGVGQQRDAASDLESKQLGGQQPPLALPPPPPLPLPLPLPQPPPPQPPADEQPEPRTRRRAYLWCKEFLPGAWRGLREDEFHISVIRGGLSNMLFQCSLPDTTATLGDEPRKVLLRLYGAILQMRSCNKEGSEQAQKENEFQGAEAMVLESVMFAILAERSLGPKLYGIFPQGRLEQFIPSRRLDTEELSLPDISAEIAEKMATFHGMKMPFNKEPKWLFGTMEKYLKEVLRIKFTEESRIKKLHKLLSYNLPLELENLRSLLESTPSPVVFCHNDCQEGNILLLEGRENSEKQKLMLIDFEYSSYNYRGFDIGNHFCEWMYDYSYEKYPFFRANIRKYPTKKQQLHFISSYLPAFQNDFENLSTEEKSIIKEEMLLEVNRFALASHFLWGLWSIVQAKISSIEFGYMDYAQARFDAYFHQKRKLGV

Assay [4] addresses T1, Choline kinase alpha. As to the kind of experiment: Inhibition of CHKA in human HCT116 cells assessed as [3H]phosphocholine formation using [3H]choline chloride as substrate at 2.4 +/-1 uM incubated for 1 hr prior to substrate addition measured after 1 hr by scintillation counting analysis. The format is cell-based. The following applies: HCT-116. The gist of the method:
as §2
Target sequence in this assay (P35790 whole entry, looked up): as above

For assay [5], the species on record is Homo sapiens. Nature of the assay: Competitive inhibition of recombinant delta49N CHKA2 (unknown origin) using 40 uM to 20 mM choline as substrate by Lineweaver-burk plot analysis in presence of 450 uM ATP.
The species entered for assay [6] is Homo sapiens. As to the kind of experiment: Competitive inhibition of recombinant delta49N CHKA2 (unknown origin) using 72 uM choline as substrate by Lineweaver-burk plot analysis in presence of 10 uM to 5 mM ATP.
The species entered for assay [7] is Homo sapiens. As to the kind of experiment: Mixed inhibition of recombinant delta49N CHKA2 (unknown origin) using choline as substrate by Lineweaver-burk plot analysis in presence of ATP.

What is called GI50 is the concentration that inhibits growth by half. The low end stands for more potent growth inhibition, the high end for less potent growth inhibition. The IC50 is the concentration that inhibits the measured activity by half. A word on the EC50: it is the concentration giving half of the maximal effect. The inhibition is the change of the read-out against control, counted positive when it falls.

Calls of active or inactive are those of the source. The calls are words filed in the database; no cut-off is given here.

As to `CN(C)c1cc[n+](CCCCCCCCC[n+]2ccc(N(C)C)cc2)cc1`, the GI50 is 2.6 µM with HCT-116 and 4 µM in the assay with A549. The IC50 in [1] turned out to be 1.3 µM.

As to `CN(C)c1cc[n+](CCCCCCCCCCCCCC[n+]2ccc(N(C)C)cc2)cc1`, on Choline kinase alpha [2], the EC50 amounted to 0.52 µM. Moreover, the results for the inhibition entry on Choline kinase alpha [2], at Choline kinase alpha [3] and on Choline kinase alpha [4] were “Dose-dependent effect”, above 75% and above 75%, respectively. Besides, the GI50 stood at 0.29 µM in the assay with HCT-116 and 0.33 µM in the assay with A549. Also, in [1], the half-inhibitory concentration (IC50) was found to be 0.15 µM.

For the compound `CN(C)c1cc[n+](CCCCCCCCCCC[n+]2ccc(N(C)C)cc2)cc1`, the GI50 with HCT-116 is 2 µM; in the assay with A549 it was 1.6 µM. The IC50 in [1] stood at 0.29 µM.

Take `CN(C)c1cc[n+](CCOCCOCCOCC[n+]2ccc(N(C)C)cc2)cc1`: the GI50 with HCT-116 was above 1000 µM.

As to `CN(C)c1cc[n+](CCCCCCCCCC[n+]2ccc(N(C)C)cc2)cc1`, the results for the GI50 with HCT-116 and in the assay on A549 were 2.8 µM and 4.2 µM, respectively. The half-inhibitory concentration (IC50) in assay [1] came out at 0.67 µM.

`CN(C)c1cc[n+](CCCCCCCCCCCC[n+]2ccc(N(C)C)cc2)cc1`: at Choline kinase alpha [2], the half-maximal effective concentration (EC50) worked out at 1.3 µM. Besides, the inhibition entry was “Dose-dependent effect” on Choline kinase alpha [2], above 75% on Choline kinase alpha [3] and above 75% on Choline kinase alpha [4]. For the same compound, the inhibition result in the assay listed under Homo sapiens [5] was “Active”. In addition, the GI50 in the assay on HCT-116 was found to be 0.64 µM; in the assay with A549 it was 0.38 µM. Further, in assay [1], the IC50 turned out to be 0.27 µM. Further, the inhibition result in the assay listed under Homo sapiens [6] was “inactive”.

In the case of `CN(C)c1cc[n+](CCCCCCCCCCCCn2cnc3ccccc32)cc1`, the GI50 was 0.69 µM in the assay with HCT-116 and 1.3 µM in the assay on A549. For the same compound, the IC50 in assay [1] is 5.1 µM.

Regarding `CN(C)c1cc[n+](CCCCCCCCCCCCn2cnc3c(N)ncnc32)cc1`, the GI50 in the assay on HCT-116 worked out at 4.1 µM; in the assay on A549 it was 5.3 µM. In addition, the half-inhibitory concentration (IC50) in [1] is 0.8 µM. In the assay listed under Homo sapiens [7], the inhibition result is “Active”.

Take `CN(C)c1cc[n+](CCCCCCCC[n+]2ccc(N(C)C)cc2)cc1`: the GI50 with HCT-116 was determined as 2.5 µM; with A549 it was 3.3 µM. Also, the IC50 in [1] worked out at 2.7 µM.

On to `CN(C)c1cc[n+](CCOCCOCCOCCn2cnc3ccccc32)cc1`, for which the GI50 in the assay on HCT-116 was above 1000 µM.

Source of the values: ChEMBL document CHEMBL3217582, “Design of symmetrical and nonsymmetrical N,N-dimethylaminopyridine derivatives as highly potent choline kinase alpha inhibitors” (Medchemcomm, 2013).
